Measurements as given in ChEMBL document CHEMBL1671641, “1,5-benzodiazepines, a novel class of hepatitis C virus polymerase nonnucleoside inhibitors” (Antimicrob Agents Chemother, 2008).
The source made the active and inactive calls. No cut-off for these calls is given here.

Key:
Hepatitis C virus [1] = assay: Inhibition of Hepatitis C virus 1b J4 recombinant NS5B Cdelta 21 RNA dependent RNA polymerase mediated formation of first phosphodiester bond during the polymerization reaction at 10 uM after 60 mins; conditions: Hepatitis C virus subtype 1b
How it was run: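 Buffer was 50 mM HEPES pH 7.5, 5 mM MgCl2, 5 mM MnCl2, 10 mM KCl, 1 mM DTT, at room temperature. In the time course, incubation was lengthened with inhibitor held at 10 μM. Products were phenol-extracted, ethanol-precipitated, denatured 3 min at 95°C, run on 8 M urea–20% polyacrylamide gels, and imaged.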

Hepatitis C virus [2] = assay: Ratio of EC50 for Hepatitis C virus 796 infected in HuH7 cells to EC50 for Hepatitis C virus 796 harboring NNI M423T mutant site in NS5B infected in HuH7 cells; assay type: functional, Hepacivirus hominis, Huh-7
How it was run: (§1)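 NS5B NNI-site mutations were introduced into the genotype 1b ET subgenomic luciferase replicon by site-directed mutagenesis. RNA was made by in vitro transcription and tested in a transient-replication assay.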

Hepatitis C virus [3] = assay: Inhibition of Hepatitis C virus 1b J4 recombinant NS5B Cdelta 21 RNA dependent RNA polymerase overexpressed in Escherichia coli BL21 (DE3) by RdRp primer-dependent transcription assay; parameters: species or system Hepatitis C virus subtype 1b
[4] = (§2) Cytotoxicity against human MT4 cells after 3 days by ATPLite assay; assay type: cell-based; conditions: MT4 cells
How it was run: (§3)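 MT4 cells, 5,000 per well, were incubated 3 days at 37°C with eight serial fourfold compound dilutions. Cytotoxicity was read as intracellular ATP by ATPlite 1step luminescence. Values are means ± SD from two to eight independent experiments in quadruplicate.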

Hepatitis C virus [5] = assay: Inhibition of Hepatitis C virus 1b J4 recombinant NS5B Cdelta 21 RNA dependent RNA polymerase overexpressed in Escherichia coli BL21 (DE3) assessed as [alpha-33P]UTP incorporation by RdRp primer-independent transcription assay; parameters: species or system Hepatitis C virus subtype 1b
How it was run: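 De novo (primer-independent) RdRp assay: 190 nM NS5BΔ21 (1b J4) with 86 nM HCV 3′ UTR template RNA, 0.5 mM each ATP/GTP/CTP, 10 μM UTP plus [α-³³P]UTP, in 20 mM Tris-HCl pH 7.5, 1 mM DTT, 5 mM MgCl₂, 20 mM NaCl. Incubated 2 h at room temperature, stopped with EDTA/tRNA, TCA-precipitated on filters, and scintillation-counted. Quadruplicate.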

MT4 [6] = assay: Cytotoxicity against LTR-Luc transfected human MT4 cells […] after 3 days by ATPLite assay; assay type: cell-based; conditions: mt4, 72 h, 72 h
Hepatitis C virus [7] = assay: Ratio of EC50 for Hepatitis C virus 796 infected in HuH7 cells to EC50 for Hepatitis C virus 796 harboring NNI P495L mutant site in NS5B infected in HuH7 cells; assay type: functional, Hepacivirus hominis, Huh-7; how it was run: as §1
[8] = Cytotoxicity against CMV-Luc transfected human HuH7 cells after 5 days; assay type: cell-based, Huh-7; conditions: huh-7, 120 h, 120 h
Hepatitis C virus [9] = assay: Ratio of EC50 for Hepatitis C virus 796 infected in HuH7 cells to EC50 for Hepatitis C virus 796 harboring NNI Y448A mutant site in NS5B infected in HuH7 cells; assay type: functional, Hepacivirus hominis, Huh-7; how it was run: as §1
[10] = Cytotoxicity against human HEK293T cells after 72 hrs by resazurin assay; assay type: cell-based, HEK-293T
How it was run: (§4)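 Cells were tested against eight serial fourfold dilutions for 72 h, at 3,000 cells/well for HEK293T and 4,000 cells/well for HepG2. Viability was read by resazurin staining. Values are means ± SD from two to eight independent experiments in quadruplicate.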

[11] = Inhibition of Gamma-aminobutyric acid type-A (GABAA) receptor by radioligand binding assay
How it was run: (§5)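 Radioligand binding assays for the GABA-A central BZD receptor and the peripheral BZD receptor were run as a single experiment in duplicate.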

Hepatitis C virus [12] = assay: Ratio of EC50 for Hepatitis C virus 796 infected in HuH7 cells to EC50 for Hepatitis C virus 796 harboring NNI C316Y mutant site in NS5B infected in HuH7 cells; assay type: functional, Hepacivirus hominis, Huh-7; how it was run: as §1
[13] = (§6) Cytotoxicity against human HepG2 cells after 72 hrs by resazurin assay; assay type: cell-based; conditions: HepG2 cells; how it was run: as §4
Hepatitis C virus [14] = assay: Ratio of EC50 for Hepatitis C virus 796 infected in HuH7 cells to EC50 for Hepatitis C virus 796 harboring NNI M414Q mutant site in NS5B infected in HuH7 cells; assay type: functional, Hepacivirus hominis, Huh-7; how it was run: as §1
Hepatitis C virus [15] = assay: Ratio of EC50 for Hepatitis C virus 796 infected in HuH7 cells to EC50 for Hepatitis C virus 796 harboring NNI H95R mutant site in NS5B infected in HuH7 cells; assay type: functional, Hepacivirus hominis, Huh-7; how it was run: as §1
Hepatitis C virus [16] = assay: Antiviral activity against Hepatitis C virus 1b infected in human HuH7 cells assessed as inhibition of viral replication after 3 days by luciferase reporter assay; assay type: functional, organism-based, Hepacivirus hominis, genotype 1b, Huh-7; conditions: huh-7
How it was run: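 HCV 1b subgenomic luciferase reporter replicon (clone ET) cells, 2,500 per well, were exposed to a nine-point 1/4 dilution series for 3 days. Replication was read as luciferase activity. Values are means ± SD from 2 to 23 independent experiments run in quadruplicate.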

Translocator protein = Translocator protein (Homo sapiens, UniProt P30536); assay: Inhibition of peripheral benzodiazepine BZD receptor by radioligand binding assay; how it was run: as §5
Sequence of Translocator protein (P30536 whole entry): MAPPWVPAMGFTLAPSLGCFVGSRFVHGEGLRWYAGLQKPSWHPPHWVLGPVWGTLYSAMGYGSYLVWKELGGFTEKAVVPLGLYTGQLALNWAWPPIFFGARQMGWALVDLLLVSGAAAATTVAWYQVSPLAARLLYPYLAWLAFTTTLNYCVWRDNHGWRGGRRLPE

[17] = Cytotoxicity against human HuH7 cells after 5 days by resazurin assay; assay type: cell-based, Huh-7
How it was run: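 Subconfluent HCV 1b subgenomic replicon cells, 500 per well and grown without G418, were incubated for 5 days with eight serial fourfold compound dilutions. Viability was read by resazurin. Values are means ± SD from two to eight independent experiments in quadruplicate.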

MT4 [18] = assay: as §2; assay type: cell-based; conditions: mt4, 72 h, 72 h; how it was run: as §3
HepG2 = assay: as §6; assay type: cell-based; conditions: hepg2, 72 h, 72 h; how it was run: as §4

CC(=O)N1c2ccccc2NC2=C(C(=O)CC(C)(C)C2)C1c1ccc(OCc2ccccc2)c(Cl)c1 (single isomer, unassigned; 4a)
inhibition (Hepatitis C virus [1]): Active

CC(=O)N1c2cccc(O)c2NC2=C(C(=O)CC(C)(C)C2)C1c1ccc(OCc2ccccc2)cc1Cl (single isomer, unassigned; 7a)
fold change (FC) (Hepatitis C virus [2]): 10
IC50 (Hepatitis C virus [3]): 0.05 µM
CC50 at 72 h [4]: 56.5 µM
IC50 (Hepatitis C virus [5]): 0.05 µM
CC50 (MT4 [6]): 16.2 µM
fold change (FC) (Hepatitis C virus [7]): 10
CC50 [8]: 12.8 µM
fold change (FC) (Hepatitis C virus [9]): 10
CC50 at 72 h [10]: > 25 µM
IC50 [11]: > 30 µM
fold change (FC) (Hepatitis C virus [12]): 10
CC50 at 72 h [13]: 31.2 µM
fold change (FC) (Hepatitis C virus [14]): 10
fold change (FC) (Hepatitis C virus [15]): 10
EC50 (Hepatitis C virus [16]): 1.2 µM
IC50 (Translocator protein): > 30 µM
CC50 at 120 h ([17]; HuH7 cells): 46.2 µM

CC(=O)N1c2cccc(O)c2NC2=C(C(=O)CC(C)(C)C2)C1c1ccc(OCc2ccccc2)cc1Cl (single isomer, unassigned; 7b)
IC50 (Hepatitis C virus [3]): 12.5 µM
CC50 (MT4 [18]): 38.4 µM
IC50 (Hepatitis C virus [5]): 18.5 µM
CC50 (MT4 [6]): 14.4 µM
CC50 [8]: 10.1 µM
CC50 (HepG2): > 25 µM
EC50 (Hepatitis C virus [16]): 2.1 µM
CC50 ([17]; huh-7, 120 h, 120 h): 23.8 µM
